From publication PMC2754219 (Obesity (Silver Spring, Md.), 2009)

Tests used:
[1] = test system: obese or overweight subjects; format: in vivo, human
[2] = test system: obese or overweight subjects; experiment: Clinical study: fasting lipoprotein and glycemic control parameters; format: in vivo, human; conditions: enrollment to week 16, evaluable population, mean ± s.e., SEM
Summary of the method: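 Fasting glucose, insulin, lipids and HOMA-IR were taken as change from enrollment to week 16 after the 4-week amylin analogue lead-in with a 40% caloric-deficit diet. This was followed by randomized s.c. b.i.d. leptin analogue, amylin analogue, or both, and advice to keep a 20% caloric deficit. Evaluable subjects had completed week 16; values are mean ± s.e.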

[3] = format: in vivo, human; conditions: week 16; metreleptin 5 mg b.i.d. s.c.
Summary of the method: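 Predose plasma leptin was measured at week 16 and expressed relative to enrollment concentration. Subjects received a leptin analogue at 5mg b.i.d. s.c., alone or with an amylin analogue at 360 μg b.i.d., each injected separately 15 min before morning and evening meals. Analysis covered the evaluable population; values are mean ± s.e.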

[4] = test system: nonleptin-deficient obesity; conditions: doses up to twofold those used in this study; and data on file, Amylin Pharmaceuticals, Inc.; cited from earlier work
[5] = test system: obese or overweight subjects; experiment: Clinical study: treatment-emergent adverse events, tolerability and withdrawals
[6] = evaluable population, LS mean ± s.e., SEM
[7] = ITT population, lead-in and postrandomization periods

## Metreleptin: recombinant methyl-human leptin (metreleptin)
[1]; day 1 to week 20, evaluable population, LS mean ± s.e., SEM
  Overall rate of weight change: −0.16 ± 0.06 kg/week
[1]; [6]
  Rate of weight change, Day 1 to week 12: −0.23 ± 0.06 kg/week
  Rate of weight change, Week 12 to week 20: −0.02 ± 0.08 kg/week
[1]; evaluable, rounded figures of the discussion
  Weight loss, percent of initial body weight over 24 weeks: ~ 8%
[2]
  Change in HOMA-IR: −0.10 ± 0.29
[2]; fasting serum
  Change in insulin: −0.6 ± 1.1 μIU/ml
[2]; fasting
  Change in HDL: 1.7 ± 1.5 mg/dL
  Change in LDL: 1.1 ± 5.1 mg/dL
  Change in blood glucose: 0.7 ± 1.7 mg/dL
  Change in total cholesterol: 2.7 ± 5.8 mg/dL
  Change in triglycerides: 5.7 ± 13.5 mg/dL
[3]
  Increase of predose leptin concentrations over enrollment concentrations: 13- to 16 fold
[4]
  Weight loss in previous monotherapy trials: failed to show significant weight loss
[5]; [7]
  Back pain: 0 (0.0) n (%)
  Constipation: 1 (3.7) n (%)
  Diarrhea: 0 (0.0) n (%)
  Headache: 2 (7.4) n (%)
  Hypersensitivity: 2 (7.4) n (%)
  Influenza: 1 (3.7) n (%)
  Injection site adverse events: 18 (66.7) n (%)
  Nasopharyngitis: 2 (7.4) n (%)
  Nausea: 7 (25.9) n (%)
  Streptococcal pharyngitis: 0 (0.0) n (%)
  Vomiting: 2 (7.4) n (%)
[5]; through week 20, randomized/ITT population
  Withdrew during randomized treatment, reason: Adverse event: 3 (11) n (%)
